# Measured values of several laboratories.
# Each line is one published result; the experiments were not run side by side.
# Target: Serine/threonine-protein kinase 17A (STK17A, Homo sapiens, UniProt Q9UEE5)
# Residues used in one study (Q9UEE5 1-414): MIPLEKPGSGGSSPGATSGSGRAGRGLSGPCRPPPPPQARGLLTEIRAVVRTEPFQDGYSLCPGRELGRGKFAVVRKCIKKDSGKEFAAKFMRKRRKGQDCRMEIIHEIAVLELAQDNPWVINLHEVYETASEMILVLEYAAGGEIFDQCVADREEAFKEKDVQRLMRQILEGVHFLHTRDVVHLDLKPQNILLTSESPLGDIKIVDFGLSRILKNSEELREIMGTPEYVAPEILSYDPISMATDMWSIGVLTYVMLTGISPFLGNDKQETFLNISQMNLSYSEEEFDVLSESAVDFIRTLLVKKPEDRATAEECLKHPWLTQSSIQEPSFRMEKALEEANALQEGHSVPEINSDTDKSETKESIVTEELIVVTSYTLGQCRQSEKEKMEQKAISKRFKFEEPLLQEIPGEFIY
Compound,observed,method,tested at,remaining binding
C[C@H](c1cccc(C#N)c1)n1cc(Cl)cc(C(N)=O)c1=N,cell-free assay,competition with immobilised ligand,1 µM,85%
CN(C)c1nccc(-c2cnn3ncccc23)n1,binding,,1 µM,76%
COc1cc(-c2cn(C3CCc4c(F)cccc4N(CC(F)(F)F)C3=O)nn2)ccc1-n1cnc(C)c1 (stereo not shown),cell-free assay,competition with immobilised ligand,1 µM,100%
COc1cnc(Nc2cccc(S(N)(=O)=O)c2)nc1N1CCN(c2ccccc2)C(=O)C1,binding,competition with immobilised ligand,1 µM,98%
c1ccc(N2CCN(Cc3nc4ccccc4[nH]3)CC2)nc1,cell-free assay,competition with immobilised ligand,1 µM,100%
O=C(NCCCN1CCOCC1)c1ccc(Nc2ncc(Cl)c(-c3ccc(Cl)s3)n2)cc1,binding,competition with immobilised ligand,1 µM,0.85%
O=C(NCC1CCOCC1)c1n[nH]cc1NC(=O)c1c(F)cccc1F,binding,competition with immobilised ligand,1 µM,94%
CNC(=O)[C@@H]1CC[C@@H](n2c(-c3ccc4cnccc4c3)nc3ccc(C(=O)NCc4cccc(C(N)=O)c4)cc32)C1,binding,competition with immobilised ligand,1 µM,100%
CSc1cccnc1N1CCN(Cc2nc3ccccc3[nH]2)CC1,cell-free assay,competition with immobilised ligand,1 µM,98%
N[C@@H]1CCN(c2nccc(-c3cnn4ncccc34)n2)C1,binding,,1 µM,100%
O=C(c1ccc(Nc2nccc(-c3cc4ccccc4s3)n2)cc1)N1CCC(N2CCCC2)CC1,binding,competition with immobilised ligand,1 µM,0.3%
O=S(=O)(NC1CCC(c2cc(F)ccc2F)(S(=O)(=O)c2ccc(Cl)cc2)CC1)C(F)(F)F (stereo not shown),cell-free assay,competition with immobilised ligand,1 µM,86%
CN(C)c1ncc(F)c(-c2cnn3ncccc23)n1,binding,,1 µM,95%
C[C@@H](c1ccc(-n2cnc3c(N)ncnc32)cc1)N1CCc2nn(C)c(Cc3ccccc3)c2C1=O,binding,competition with immobilised ligand,0.1 µM,91%
C[C@@H]1CCN(c2nccc(-c3cnn4ncccc34)n2)C1,binding,,1 µM,19%
O=C(c1ccc(Nc2ncc(Cl)c(-c3cc4ccccc4s3)n2)cc1)N1CCC(N2CCCC2)CC1,binding,competition with immobilised ligand,1 µM,0%
CN(c1nccc(-c2cnn3ncccc23)n1)C1CC1,binding,,1 µM,100%
FC(F)(F)Oc1cccc(-c2cnc3ccc(-c4ccncc4)nn23)c1,cell-free assay,competition with immobilised ligand,5 µM,12%
C[C@@]1(Cc2ccc(C#N)cc2)C(=O)N(c2cc(Cl)cc(Cl)c2)c2ncc(C(=O)NC3(c4nc(C5CCC5)no4)CC3)n21,cell-free assay,competition with immobilised ligand,1 µM,91%
CN(CCCC(F)(F)F)c1nccc(-c2cnn3ncccc23)n1,binding,,1 µM,100%
Cc1c(C(=O)O)cc(-c2ccc(C3CCNCC3)cc2)c2ccc(-c3ccc(C(F)(F)F)cc3)cc12,cell-free assay,competition with immobilised ligand,1 µM,99%
COc1ccnn2ncc(-c3ccnc(N(C)C)n3)c12,binding,,1 µM,96%
